Data on 11 compounds can be found in ChEMBL document CHEMBL1129267, “Aryl 1-but-3-ynyl-4-phenyl-1,2,3,6-tetrahydropyridines as potential antipsychotic agents: synthesis and structure-activity relationships” (J Med Chem, 1996).

pEC50, pKi: −log10 of the molar value.

Assay [1] deals with Rattus norvegicus. Kind of assay: In vivo inhibition of locomotor activity in the rat following p.o. administration. In kind it is functional. To be noted: po.
The subject of assay [2] is Mus musculus. Kind of assay: (§1) Compound was tested for the inhibition of locomotor activity (LMA)by administering Intraperitoneally in mouse. In kind it is functional. To be noted: ip. In short, it runs like this:
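Mice dosed ip, then tested immediately for 1 h in darkened cylindrical photobeam chambers. Percent inhibition of locomotor activity relative to vehicle-treated animals; ED50 derived from three to six doses, n = 6-18 animals/dose.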

Assay [3] deals with T1, D(2) dopamine receptor (Rattus norvegicus, UniProt P61169). Kind of assay: Binding affinity at Dopamine receptor D2 in rat striatal membrane by [3H]spiperone displacement. In kind it is cell membranes, Striatum. In short, it runs like this:
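Rat striatal membranes; [³H]spiperone 0.2 nM final; nonspecific binding defined with (+)-butaclamol 1.0 µM final. Four to six concentrations, each run in triplicate; Ki obtained by nonlinear regression analysis.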

In assay [4] the test system is Mus musculus. The description is as §1. The note with it: ip. In kind it is functional. The source holds these as a separate data set.
For assay [5], the target named is T2, 5-hydroxytryptamine receptor 1A (Rattus norvegicus, UniProt P19327).
T2 sequence (P19327 whole entry): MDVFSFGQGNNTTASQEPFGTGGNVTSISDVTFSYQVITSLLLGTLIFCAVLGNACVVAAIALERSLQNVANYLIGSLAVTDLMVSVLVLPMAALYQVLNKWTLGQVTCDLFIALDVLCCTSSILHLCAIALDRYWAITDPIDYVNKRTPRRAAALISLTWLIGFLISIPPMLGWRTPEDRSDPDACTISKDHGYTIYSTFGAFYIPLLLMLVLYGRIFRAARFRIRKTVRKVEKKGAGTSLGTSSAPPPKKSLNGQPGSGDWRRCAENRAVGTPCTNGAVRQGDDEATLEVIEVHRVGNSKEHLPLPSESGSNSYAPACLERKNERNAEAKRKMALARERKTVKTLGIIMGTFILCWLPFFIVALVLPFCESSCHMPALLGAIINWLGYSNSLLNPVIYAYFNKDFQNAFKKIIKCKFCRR
The assay is described as follows: Binding affinity against serotonin 5-hydroxytryptamine 1A receptor using radioligand [3H]8-OH-DPAT binding assay. In short, it runs like this: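 Rat hippocampal membranes labelled with [³H]-8-OH-DPAT (0.4 nM final); nonspecific binding with 8-OH-DPAT (1 µM).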

The test system of assay [6] is Rattus norvegicus. Kind of assay: Percent decrease of the firing rate of rat substantia nigra DA neurons at a dose of 2.5 mg/kg ip. Type of assay: functional. The note with it: route intraperitoneal.
For assay [7], the target named is D(2) dopamine receptor (Homo sapiens, UniProt P14416). Kind of assay: […] Dopamine receptor D2 mitogenesis measured as [3H]thymidine incorporation in CHO p-5 cells expressing human D2 receptors. In short, it runs like this:
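CHO p-5 cells transfected with human D2L are grown 2 days at 37 °C in medium with 10% calf serum, rinsed, and switched to serum-free medium plus compound in water. After 16-17 h, [³H]thymidine (1 µCi/well) is added for 4 h; cells are harvested onto filters and counted.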

The target of assay [8] is T3, Adrenergic receptor alpha-1 (Rattus norvegicus, UniProt P15823+P23944+P43140).
T3 sequence (P15823 whole entry): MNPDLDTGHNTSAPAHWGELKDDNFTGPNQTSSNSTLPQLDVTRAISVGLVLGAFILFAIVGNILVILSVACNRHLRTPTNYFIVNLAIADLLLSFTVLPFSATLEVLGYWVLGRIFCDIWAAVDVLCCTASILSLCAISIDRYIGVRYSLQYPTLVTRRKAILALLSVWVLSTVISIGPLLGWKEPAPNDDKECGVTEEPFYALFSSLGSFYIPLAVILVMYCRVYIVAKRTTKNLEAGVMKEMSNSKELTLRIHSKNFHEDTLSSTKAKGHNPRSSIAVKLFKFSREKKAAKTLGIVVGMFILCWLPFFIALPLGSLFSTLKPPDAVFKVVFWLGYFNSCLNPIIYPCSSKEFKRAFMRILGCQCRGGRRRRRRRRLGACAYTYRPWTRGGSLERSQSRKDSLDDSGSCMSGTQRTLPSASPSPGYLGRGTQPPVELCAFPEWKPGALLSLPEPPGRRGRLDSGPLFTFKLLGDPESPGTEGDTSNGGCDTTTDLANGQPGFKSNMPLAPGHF
T3 sequence (P23944 whole entry): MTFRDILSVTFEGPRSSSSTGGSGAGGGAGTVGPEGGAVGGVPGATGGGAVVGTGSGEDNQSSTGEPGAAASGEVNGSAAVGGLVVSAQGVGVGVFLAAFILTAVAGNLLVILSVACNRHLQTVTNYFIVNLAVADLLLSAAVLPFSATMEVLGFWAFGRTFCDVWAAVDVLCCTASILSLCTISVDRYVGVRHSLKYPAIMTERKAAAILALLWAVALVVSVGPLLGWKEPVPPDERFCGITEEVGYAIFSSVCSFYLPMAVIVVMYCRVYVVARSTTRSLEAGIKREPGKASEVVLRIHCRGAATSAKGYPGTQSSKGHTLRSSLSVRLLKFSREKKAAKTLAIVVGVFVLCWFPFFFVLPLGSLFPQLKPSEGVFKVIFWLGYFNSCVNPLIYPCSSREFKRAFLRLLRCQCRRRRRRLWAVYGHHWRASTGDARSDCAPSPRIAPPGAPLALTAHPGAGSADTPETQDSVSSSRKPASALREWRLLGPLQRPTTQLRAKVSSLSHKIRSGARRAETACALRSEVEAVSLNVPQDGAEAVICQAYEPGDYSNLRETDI
T3 sequence (P43140 whole entry): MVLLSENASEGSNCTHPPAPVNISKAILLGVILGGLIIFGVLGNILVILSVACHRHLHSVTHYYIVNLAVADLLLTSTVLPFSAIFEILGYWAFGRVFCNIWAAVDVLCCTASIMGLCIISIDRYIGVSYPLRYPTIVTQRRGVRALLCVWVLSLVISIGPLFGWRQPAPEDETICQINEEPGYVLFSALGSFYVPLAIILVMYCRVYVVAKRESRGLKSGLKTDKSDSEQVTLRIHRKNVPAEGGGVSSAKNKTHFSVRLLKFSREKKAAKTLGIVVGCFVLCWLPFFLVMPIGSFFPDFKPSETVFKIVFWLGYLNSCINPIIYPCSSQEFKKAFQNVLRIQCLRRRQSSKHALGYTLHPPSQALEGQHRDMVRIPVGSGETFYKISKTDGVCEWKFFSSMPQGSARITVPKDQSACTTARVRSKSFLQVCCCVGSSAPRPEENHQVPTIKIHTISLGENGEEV
The assay is described as follows: Binding affinity against Alpha-1 adrenergic receptor using radioligand [3H]prazosin binding assay. In kind it is protein assay. Put shortly:
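Inhibition of [³H]prazosin (0.1 nM final) binding in rat cortex membranes; phentolamine (10 µM final) defines nonspecific binding.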

For assay [9], the target named is T1, D(2) dopamine receptor. The assay is described as follows: Binding affinity against Dopamine receptor D2 in CHO-K1 cells using radioligand [3H]NPA binding assay. In kind it is cell-based.
For assay [10], the target named is D(3) dopamine receptor (Homo sapiens, UniProt P35462). Kind of assay: Binding affinity against human Dopamine receptor D3 in CHO-K1 cells using [3H]spiperone as radioligand. Type of assay: cell-based.
D(3) dopamine receptor, sequence (P35462 whole entry): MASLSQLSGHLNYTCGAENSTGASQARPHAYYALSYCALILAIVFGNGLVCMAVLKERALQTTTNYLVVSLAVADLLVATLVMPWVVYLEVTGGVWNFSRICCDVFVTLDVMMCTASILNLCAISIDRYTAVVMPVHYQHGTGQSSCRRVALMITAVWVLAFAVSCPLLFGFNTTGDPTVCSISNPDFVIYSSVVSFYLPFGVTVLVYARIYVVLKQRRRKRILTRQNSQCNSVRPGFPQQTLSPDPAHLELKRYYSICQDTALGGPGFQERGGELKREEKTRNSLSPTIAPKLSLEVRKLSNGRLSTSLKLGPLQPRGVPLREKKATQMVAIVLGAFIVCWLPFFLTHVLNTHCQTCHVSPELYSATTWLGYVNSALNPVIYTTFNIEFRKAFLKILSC
In assay [11] the test system is Monkey. Kind of assay: Compound was tested for inhibition of conditioned avoidance after administering perorally(po) in squirrel monkeys. The note with it: Cebidae, in Saimiri. In kind it is functional.
Assay [12] concerns the target T4, D(4) dopamine receptor (Homo sapiens, UniProt P21917).
T4 sequence (P21917 whole entry): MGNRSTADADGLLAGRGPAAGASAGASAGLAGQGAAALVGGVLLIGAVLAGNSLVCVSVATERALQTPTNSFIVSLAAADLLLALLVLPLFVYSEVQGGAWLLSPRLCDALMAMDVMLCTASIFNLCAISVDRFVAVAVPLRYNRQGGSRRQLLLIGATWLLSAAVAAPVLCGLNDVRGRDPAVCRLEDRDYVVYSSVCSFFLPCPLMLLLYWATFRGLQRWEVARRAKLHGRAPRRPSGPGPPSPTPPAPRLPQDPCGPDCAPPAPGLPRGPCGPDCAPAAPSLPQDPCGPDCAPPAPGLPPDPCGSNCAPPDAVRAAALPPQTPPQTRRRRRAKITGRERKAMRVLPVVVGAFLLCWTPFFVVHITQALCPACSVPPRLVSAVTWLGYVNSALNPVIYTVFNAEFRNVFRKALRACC
The assay is described as follows: Binding affinity against human Dopamine receptor D4 in CHO-K1 cells using [3H]spiperone as radioligand. Type of assay: cell-based. Put shortly:
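Human D4.2 receptor expressed in CHO K1 cells; [³H]spiperone 0.2 nM final; nonspecific binding defined with haloperidol 1.0 µM final.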

Assay [13] concerns the target D(1A) dopamine receptor (Rattus norvegicus, UniProt P18901). In kind it is cell membranes, Brain, Membrane.
Assay [14] concerns Rattus norvegicus. The assay is described as follows: Percent reversal of the increase on DOPA levels in the striatum of GBL-treated rats at a dose of 10 mg/kg ip. The note with it: route intraperitoneal. Type of assay: functional.

T1 sequence (P61169 whole entry): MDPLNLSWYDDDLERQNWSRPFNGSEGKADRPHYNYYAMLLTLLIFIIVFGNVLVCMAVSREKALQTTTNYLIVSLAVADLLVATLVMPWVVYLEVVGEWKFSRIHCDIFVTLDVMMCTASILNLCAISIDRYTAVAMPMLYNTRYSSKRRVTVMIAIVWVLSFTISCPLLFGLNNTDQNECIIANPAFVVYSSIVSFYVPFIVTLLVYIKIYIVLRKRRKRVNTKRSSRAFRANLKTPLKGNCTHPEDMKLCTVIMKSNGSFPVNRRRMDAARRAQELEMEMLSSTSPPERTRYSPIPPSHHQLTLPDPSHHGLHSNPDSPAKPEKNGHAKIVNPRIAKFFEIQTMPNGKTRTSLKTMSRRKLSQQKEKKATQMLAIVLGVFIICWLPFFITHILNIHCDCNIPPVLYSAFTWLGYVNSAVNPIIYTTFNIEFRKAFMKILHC
D(2) dopamine receptor (Homo sapiens, UniProt P14416), sequence (P14416 whole entry): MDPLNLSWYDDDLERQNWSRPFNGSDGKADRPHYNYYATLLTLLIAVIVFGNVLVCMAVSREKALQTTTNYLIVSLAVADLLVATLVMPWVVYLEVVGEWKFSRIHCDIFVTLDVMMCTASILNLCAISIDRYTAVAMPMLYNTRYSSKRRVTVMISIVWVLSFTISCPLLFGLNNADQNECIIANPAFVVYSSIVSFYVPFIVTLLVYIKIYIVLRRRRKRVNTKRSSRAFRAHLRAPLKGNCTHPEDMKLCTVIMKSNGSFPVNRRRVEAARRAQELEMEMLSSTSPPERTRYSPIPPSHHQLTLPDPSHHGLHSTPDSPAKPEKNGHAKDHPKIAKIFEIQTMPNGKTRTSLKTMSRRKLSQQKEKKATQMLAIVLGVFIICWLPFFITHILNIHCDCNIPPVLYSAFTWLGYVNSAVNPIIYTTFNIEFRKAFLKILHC
D(1A) dopamine receptor, sequence (P18901 whole entry): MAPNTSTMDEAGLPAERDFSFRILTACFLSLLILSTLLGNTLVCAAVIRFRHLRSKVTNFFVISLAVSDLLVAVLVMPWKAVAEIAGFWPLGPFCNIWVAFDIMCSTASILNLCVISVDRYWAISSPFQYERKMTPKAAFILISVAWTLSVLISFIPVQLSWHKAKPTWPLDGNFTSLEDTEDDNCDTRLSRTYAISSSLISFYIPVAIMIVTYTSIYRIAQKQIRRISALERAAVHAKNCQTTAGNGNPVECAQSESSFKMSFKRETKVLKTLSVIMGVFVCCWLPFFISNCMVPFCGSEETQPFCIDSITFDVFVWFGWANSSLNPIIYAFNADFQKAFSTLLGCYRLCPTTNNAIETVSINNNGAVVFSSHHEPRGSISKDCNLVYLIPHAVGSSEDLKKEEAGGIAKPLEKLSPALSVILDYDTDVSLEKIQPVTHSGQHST

Turning to `C(#Cc1cccnc1)CCN1CCN(c2ccccn2)CC1`, the figures for the ED50 in [1] and in [2] were above 30 mg/kg and 2.2 mg/kg, respectively.

For the compound `C(#Cc1cccnc1)CCN1CC=C(c2cccs2)CC1`, the median effective dose (ED50) (as a rule, the midpoint of the dose-response relation) came to 5 mg/kg in assay [1] and 0.86 mg/kg in assay [2]. For the same compound, the pKi (as a rule, the Ki on a negative log10 scale, so that one unit is a factor of ten) in [3] was 6.59.

Take `C(#Cc1ccc2c(c1)OCCO2)CCN1CC=C(c2ccccc2)CC1`: the ED50 was above 30 mg/kg in assay [1] and 2.2 mg/kg in assay [4]. In addition, the pKi in assay [3] is 6.90.

On to `C(#Cc1cccnc1)CCN1CCN(c2ncccn2)CC1`, for which, in assay [3], the pKi was below 5.00. Further, the ED50 in [4] was above 30 mg/kg.

For the compound `C(#Cc1ccncc1)CCN1CC=C(c2ccccc2)CC1`, the pKi was 6.23 in [5]; 7.49 in [3]; 8.39 in [9]; 8.19 in assay [10]; 6.24 in assay [12]. Moreover, the results for the ED50 in [1] and in assay [11] were 4.4 mg/kg and 11.9 mg/kg, respectively. The compound further yielded a Decrease in assay [6] of 93%. The pEC50 (as a rule, the negative decadic logarithm of the EC50, by convention in mol/L) in assay [7] was 9.00. In [8], the Ki (in general, a dissociation constant, usually derived from enzyme kinetics or from competition with a known ligand) worked out at 25.8 nM.

In assay [1], `C(#Cc1cccnc1)CCCN1CC=C(c2ccccc2)CC1` had an ED50 of 4.3 mg/kg. The compound further showed a pKi in assay [3] of 7.25.

`COc1ccc(C#CCCN2CC=C(c3ccccc3)CC2)cc1`: the ED50 is above 30 mg/kg in [1] and 3.3 mg/kg in [4]. This compound also had a pKi in assay [3] of 6.49.

With `Nc1ccc(C#CCCN2CC=C(c3ccccc3)CC2)nc1`, the pKi was 7.16 in assay [5]; 7.20 in assay [3]; 8.72 in assay [9]; 8.59 in assay [10]; below 5.00 in [13]; 6.43 in [12]. The figures for the ED50 in assay [1] and in assay [11] were 1.7 mg/kg and 0.43 mg/kg, respectively. The compound further returned a Decrease in [6] of 100%. The same compound gave a pEC50 in assay [7] of 8.89. The compound further yielded a Ki in [8] of 57.5 nM.

On to `Oc1ccc2[nH]cc(CCCCN3CC=C(c4ccccc4)CC3)c2c1` [ROXINDOLE], for which the ED50 in [1] was determined as 12.8 mg/kg; in [4] it was 0.2 mg/kg. Moreover, the Decrease in assay [6] is given as 100%; in assay [14], 64%. In addition, the pKi in [3] is 8.04; in [10], 9.40; in assay [12], 7.62.

`C(#Cc1ccc2[nH]ccc2c1)CCN1CC=C(c2ccccc2)CC1`: the ED50 in assay [1] turned out to be 5.2 mg/kg; in [4], 1.2 mg/kg. The compound further had a pKi in assay [3] of 6.71.

`Fc1ccc(N2CCN(CCC#Cc3cccnc3)CC2)cc1`: the values for the median effective dose (ED50) in assay [1] and in assay [2] were 4.3 mg/kg and 4.7 mg/kg, respectively. This compound also showed a pKi in assay [3] of 5.78.
